Laboratory results published in ChEMBL document CHEMBL1132215, “A new method for rapidly generating inhibitors of glyoxalase I inside tumor cells using S-(N-aryl-N-hydroxycarbamoyl)ethylsulfoxides” (J Med Chem, 1999).

Assays:
[1] = Second-order rate constant for acyl-interchange reactions between glutathione and the compound; format: ADME
Summary of the method: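 Cell-free reaction with glutathione in 0.1 M potassium phosphate, pH 7.5, 5% ethanol, 25 °C. Under pseudo-first-order conditions (≥10-fold glutathione excess), derived from the first-order loss of reactants followed spectrophotometrically. For the slow ester analogue, taken instead from the initial rate of product appearance (~0.1% reaction) with 15-fold glutathione excess, followed by reverse-phase HPLC.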

[2] = tested on: L1210; test: Concentration producing 100% tumor growth inhibition of L1210 cells; format: functional; conditions: Mus musculus
Summary of the method: (§1)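 Murine L1210 leukemia cells (NCI tumor repository) in log phase, kept in RPMI 1640 with […], 10% heat-inactivated fetal calf serum and gentamycin (10 µg/mL), 37 °C, 5% CO2. Seeded at 5000 cells/well with at least five drug levels in triplicate. Fresh drug added every 12 h. Cell density counted by Coulter Counter after 48 h. Percentage growth taken against time-zero and no-drug counts. Values interpolated from dose-response curves; mean and SD of three experiments on different days.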

[3] = tested on: L1210; test: Concentration producing 50% growth inhibition of L1210 cells; format: functional; conditions: Mus musculus; summary of the method: as §1
[4] = tested on: L1210; test: Rate constant from the plots of initial rates of disappearance of the drug inside L1210 cells versus extracellular concentration of prodrug.; format: functional, Mus musculus; conditions: in the assay text read “appearance” for “disappearance”
Summary of the method: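 L1210 suspensions (~1.5 × 10^6 cells/mL) in RPMI 1640/10% heat-inactivated FCS with gentamycin, 37 °C, were given fixed prodrug levels. Aliquots taken over time were spun through silicone oil. Pellets were extracted with 70% ethanol and the glutathione conjugate was measured by C18 reverse-phase HPLC at 260 nm against standard curves. The constant is the slope of initial intracellular appearance rate versus extracellular prodrug concentration.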

[5] = tested on: L1210; test: Concentration required to kill 50% L1210 cells; format: ADME, cell-based; conditions: mouse
Summary of the method: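 Mouse L1210 leukemia cells in log growth, RPMI 1640 with 10% heat-inactivated fetal calf serum and gentamycin (10 µg/mL), 37 °C, 5% CO2. Seeded at 5000 cells/well with at least five drug levels in triplicate. Fresh drug added every 12 h. Cell density counted by Coulter Counter after 48 h, viability by trypan blue. LC50 (50% cell killing) interpolated from dose-response curve; three experiments on different days.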

In the case of `CC[S+]([O-])C(=O)N(C)c1ccc(Cl)cc1` (stereo unspecified), the k2 [1] is reported as 2.33 M⁻¹ s⁻¹.

With `Cl.NC(CCC(=O)NC(CSC(=O)N(O)c1ccc(Cl)cc1)C(=O)NCC(=O)OC1CCCC1)C(=O)OC1CCCC1` (stereo unspecified) the TGI [2] was 5.3 µM, the GI50 [3] was 3.4 µM and the Rate constant [4] was 0.59 min⁻¹. For the same molecule, the LC50 [5] was 8.3 µM.

In the case of `CCOC(=O)CNC(=O)C(CSC(=O)N(O)c1ccc(Cl)cc1)NC(=O)CCC(N)C(=O)OCC.Cl` (stereo unspecified), the TGI [2] is reported as 27 µM, the GI50 [3] is reported as 7 µM and the Rate constant [4] is reported as 0.1 min⁻¹. It also gave an LC50 [5] of 54 µM.

`CC[S+]([O-])C(=O)N(O)c1ccc(Cl)cc1` (stereo unspecified) gave a k2 [1] of 30.7 M⁻¹ s⁻¹, a TGI [2] of 3.9 µM and a GI50 [3] of 0.5 µM. The Rate constant [4] was 1.41 min⁻¹ and the LC50 [5] was 13 µM.

In the case of `CC[S+]([O-])C(=O)N(C)O` (stereo unspecified), the k2 [1] is reported as 9.83 M⁻¹ s⁻¹.

With `CCSC(=O)N(O)c1ccc(Cl)cc1` the k2 [1] was 5.83e-06 M⁻¹ s⁻¹.
